Assay results from ChEMBL document CHEMBL3124843, “Synthesis, cytostatic, antimicrobial, and anti-HCV activity of 6-substituted 7-(het)aryl-7-deazapurine ribonucleosides” (J Med Chem, 2014).
The source made the active and inactive calls. The rule behind the calls is not given here.

Legend:
[1] = Cytotoxicity against human HuH7 cells infected with Hepatitis C virus subtype 2a; type: cell-based, Huh-7
Hepatitis C virus [2] = assay: Antiviral activity against Hepatitis C virus subtype 2a infected in human HuH7 cells; type: functional, organism-based, Hepacivirus hominis; conditions: genotype 2a, Huh-7
[3] = Cytotoxicity against human HuH7 cells infected with Hepatitis C virus subtype 1b; type: cell-based, Huh-7
Hepatitis C virus [4] = assay: Antiviral activity against Hepatitis C virus subtype 1b infected in human HuH7 cells; type: functional, organism-based, Hepacivirus hominis; conditions: genotype 1b, Huh-7
Candida tropicalis = assay: Antifungal activity against Candida tropicalis after 48 hrs; type: functional, organism-based
Pichia kudriavzevii = assay: Antifungal activity against Candida crusei after 48 hrs; type: functional, organism-based
Candida parapsilosis = assay: Antifungal activity against Candida parapsilosis after 48 hrs; type: functional, organism-based
Candida albicans = assay: Antifungal activity against Candida albicans after 48 hrs; type: functional, organism-based
Pseudomonas aeruginosa [5] = assay: Antibacterial activity against multi-resistant Pseudomonas aeruginosa A/16575 after 24 hrs; type: functional, organism-based
Escherichia coli [6] = assay: Antibacterial activity against multi-resistant Escherichia coli C/16702 after 24 hrs; type: functional, organism-based
[7] = test system: Staphylococcus haemolyticus; assay: Antibacterial activity against methicillin-resistant Staphylococcus haemolyticus A/16568 after 24 hrs; type: functional, organism-based
Staphylococcus aureus [8] = assay: Antibacterial activity against methicillin-resistant Staphylococcus aureus MRSA 4591 after 24 hrs; type: functional, organism-based
Pseudomonas aeruginosa [9] = assay: Antibacterial activity against Pseudomonas aeruginosa CCM 3955 after 24 hrs; type: functional, organism-based
Escherichia coli [10] = assay: Antibacterial activity against Escherichia coli CCM 3954 after 24 hrs; type: functional, organism-based
Staphylococcus aureus [11] = assay: Antibacterial activity against Staphylococcus aureus CCM 3953 after 24 hrs; type: functional, organism-based
Enterococcus faecalis = assay: Antibacterial activity against Enterococcus faecalis CCM 4224 after 24 hrs; type: functional, organism-based
[12] = Antiproliferative activity against human HeLaS3 cells after 72 hrs by XTT assay; type: functional, cell-based; conditions: HeLa S3, 72 h
Summary of the method: (§1)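 Antiproliferative test on HL-60 promyelocytic leukemia and HeLa S3 cervical carcinoma cells growing in liquid suspension.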

HL-60 = assay: Antiproliferative activity against human HL60 cells after 72 hrs by XTT assay; type: functional, cell-based; conditions: HL-60, 72 h; summary of the method: as §1
HepG2 = assay: Antiproliferative activity against human HepG2 cells after 72 hrs by XTT assay; type: functional, cell-based; conditions: HepG2, 72 h
MRC5 = assay: Cytostatic activity against human MRC5 cells after 72 hrs by MTT assay; type: ADME, cell-based; conditions: MRC5, 72 h
Summary of the method: (§2)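 IC50 is the concentration that cuts cell growth by 50%, read by quantitative metabolic MTT staining after a 3-day treatment. The resistant sublines were made by raising the concentration of the cytotoxic drug step by step. CEM-DNR-bulk (daunorubicin-selected) stably overexpresses mrp-1. K562-TAX (paclitaxel-selected) expresses only mdr-1. HCT116p53−/− carries null p53 alleles. BJ and MRC-5 are nonmalignant fibroblasts.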

BJ = assay: Cytostatic activity against human BJ cells after 72 hrs by MTT assay; type: ADME, cell-based; summary of the method: as §2
HCT-116 [13] = assay: Cytostatic activity against p53-deficient human HCT116 cells after 72 hrs by MTT assay; type: functional, cell-based; conditions: HCT-116, 72 h; summary of the method: as §2
HCT-116 [14] = assay: Cytostatic activity against human HCT116 cells after 72 hrs by MTT assay; type: functional, cell-based; conditions: HCT-116, 72 h; summary of the method: as §2
A549 = assay: Cytostatic activity against human A549 cells after 72 hrs by MTT assay; type: functional, cell-based; conditions: A549, 72 h; summary of the method: as §2
K562 [15] = assay: Cytostatic activity against paclitaxel-resistant human K562 cells after 72 hrs by MTT assay; type: functional, cell-based; conditions: K562, 72 h; summary of the method: as §2
K562 [16] = assay: Cytostatic activity against human K562 cells after 72 hrs by MTT assay; type: functional, cell-based; conditions: K562, 72 h; summary of the method: as §2
[17] = Cytostatic activity against human CEM-DNR-bulk cells after 72 hrs by MTT assay; type: functional, cell-based; summary of the method: as §2
CCRF-CEM = assay: Cytostatic activity against human CCRF-CEM cells after 72 hrs by MTT assay; type: functional, cell-based; summary of the method: as §2

| SMILES | CC50 [1] [µM] | EC50 (Hepatitis C virus [2]) [µM] | CC50 [3] [µM] | EC50 (Hepatitis C virus [4]) [µM] | Activity (Candida tropicalis) | Activity (Pichia kudriavzevii) | Activity (Candida parapsilosis) | Activity (Candida albicans) | Activity (Pseudomonas aeruginosa [5]) | Activity (Escherichia coli [6]) | Activity [7] | Activity (Staphylococcus aureus [8]) | Activity (Pseudomonas aeruginosa [9]) | Activity (Escherichia coli [10]) | Activity (Staphylococcus aureus [11]) | Activity (Enterococcus faecalis) | IC50 [12] [µM] | IC50 (HL-60) [µM] | IC50 (HepG2) [µM] | IC50 (MRC5) [µM] | also measured |
| --- | --- | --- | --- | --- | --- | --- | --- | --- | --- | --- | --- | --- | --- | --- | --- | --- | --- | --- | --- | --- | --- |
| CNc1ncnc2c1c(-c1cccs1)cn2[C@@H]1O[C@H](CO)[C@@H](O)[C@H]1O | > 44 | > 44 | > 44 | > 44 | inactive | inactive | inactive | inactive | inactive | inactive | inactive | inactive | inactive | inactive | inactive | inactive | > 20 | > 20 | > 20 | > 100 | IC50 (BJ): > 100 µM; IC50 (HCT-116 [13]): > 20 µM; IC50 (HCT-116 [14]): > 20 µM; IC50 (A549): > 20 µM; IC50 (K562 [15]): > 20 µM; IC50 (K562 [16]): > 20 µM; IC50 [17]: > 20 µM; IC50 (CCRF-CEM): > 20 µM |
| O=c1[nH]cnc2c1c(-c1ccsc1)cn2[C@@H]1O[C@H](CO)[C@@H](O)[C@H]1O | > 44 | > 44 | > 44 | 14.3 | inactive | inactive | inactive | inactive | inactive | inactive | inactive | inactive | inactive | inactive | inactive | inactive | > 20 | 12 | > 15 | > 100 | IC50 (BJ): > 100 µM; IC50 (HCT-116 [13]): > 20 µM; IC50 (HCT-116 [14]): > 20 µM; IC50 (A549): > 20 µM; IC50 (K562 [15]): > 20 µM; IC50 (K562 [16]): > 20 µM; IC50 [17]: > 20 µM; IC50 (CCRF-CEM): 14.5 µM |
| C#Cc1cn([C@@H]2O[C@H](CO)[C@@H](O)[C@H]2O)c2ncnc(OC)c12 | > 44 | > 44 | > 44 | 0.18 | inactive | inactive | inactive | inactive | inactive | inactive | inactive | inactive | inactive | inactive | inactive | inactive | 1.73 | 0.19 | 12.7 | > 100 | IC50 (BJ): 98.4 µM; IC50 (HCT-116 [13]): 5.14 µM; IC50 (HCT-116 [14]): 4.06 µM; IC50 (A549): 8.16 µM; IC50 (K562 [15]): 0.38 µM; IC50 (K562 [16]): 0.3 µM; IC50 [17]: 3.49 µM; IC50 (CCRF-CEM): > 20 µM |
| Cc1nc(N)c2c(-c3ccco3)cn([C@@H]3O[C@H](CO)[C@@H](O)[C@H]3O)c2n1 | > 44 | > 44 | > 44 | > 44 | inactive | inactive | inactive | inactive | inactive | inactive | inactive | inactive | inactive | inactive | inactive | inactive | > 20 | > 20 | > 20 | > 100 | IC50 (BJ): > 100 µM; IC50 (HCT-116 [13]): > 20 µM; IC50 (HCT-116 [14]): > 20 µM; IC50 (A549): > 20 µM; IC50 (K562 [15]): > 20 µM; IC50 (K562 [16]): > 20 µM; IC50 [17]: > 20 µM; IC50 (CCRF-CEM): > 100 µM |
| CNc1ncnc2c1c(-c1ccsc1)cn2[C@@H]1O[C@H](CO)[C@@H](O)[C@H]1O | > 44 | > 44 | > 44 | > 44 | inactive | inactive | inactive | inactive | inactive | inactive | inactive | inactive | inactive | inactive | inactive | inactive | > 20 | > 20 | > 20 | > 100 | IC50 (BJ): > 100 µM; IC50 (HCT-116 [13]): > 20 µM; IC50 (HCT-116 [14]): > 20 µM; IC50 (A549): > 20 µM; IC50 (K562 [15]): > 20 µM; IC50 (K562 [16]): > 20 µM; IC50 [17]: > 20 µM; IC50 (CCRF-CEM): > 20 µM |
| Cc1ncnc2c1c(Br)cn2[C@@H]1O[C@H](CO)[C@@H](O)[C@H]1O | 28.2 | 20.7 | 35.6 | 12 | inactive | inactive | inactive | inactive | inactive | inactive | inactive | inactive | inactive | inactive | inactive | inactive | 13.8 | 7.24 | 5.55 | 24.4 | IC50 (BJ): > 100 µM; IC50 (HCT-116 [13]): 19.6 µM; IC50 (HCT-116 [14]): 15.7 µM; IC50 (A549): > 20 µM; IC50 (K562 [15]): 15.8 µM; IC50 (K562 [16]): > 20 µM; IC50 [17]: > 20 µM; IC50 (CCRF-CEM): 15 µM |
| CNc1ncnc2c1c(-c1cc3ccccc3o1)cn2[C@@H]1O[C@H](CO)[C@@H](O)[C@H]1O | > 44 | 13.6 | > 44 | 2.05 | inactive | inactive | inactive | inactive | inactive | inactive | inactive | inactive | inactive | inactive | inactive | inactive | > 20 | 8.95 | > 20 | 75.3 | IC50 (BJ): 75.6 µM; IC50 (HCT-116 [13]): > 20 µM; IC50 (HCT-116 [14]): > 20 µM; IC50 (A549): > 20 µM; IC50 (K562 [15]): > 20 µM; IC50 (K562 [16]): > 20 µM; IC50 [17]: > 20 µM; IC50 (CCRF-CEM): > 20 µM |
| Cc1ncnc2c1c(-c1ccccc1)cn2[C@@H]1O[C@H](CO)[C@@H](O)[C@H]1O | > 44 | > 44 | > 44 | 34.8 | inactive | inactive | inactive | inactive | inactive | inactive | inactive | inactive | inactive | inactive | inactive | inactive | > 20 | > 20 | > 20 | > 100 | IC50 (BJ): > 100 µM; IC50 (HCT-116 [13]): 95.3 µM; IC50 (HCT-116 [14]): > 100 µM; IC50 (A549): > 20 µM; IC50 (K562 [15]): > 20 µM; IC50 (K562 [16]): > 20 µM; IC50 [17]: > 20 µM; IC50 (CCRF-CEM): > 20 µM |
| CNc1ncnc2c1c(-c1ccccc1)cn2[C@@H]1O[C@H](CO)[C@@H](O)[C@H]1O | > 44 | > 44 | > 44 | > 44 | inactive | inactive | inactive | inactive | inactive | inactive | inactive | inactive | inactive | inactive | inactive | inactive | > 20 | > 20 | > 20 | > 100 | IC50 (BJ): > 100 µM; IC50 (HCT-116 [13]): > 100 µM; IC50 (HCT-116 [14]): > 20 µM; IC50 (A549): > 20 µM; IC50 (K562 [15]): > 20 µM; IC50 (K562 [16]): > 20 µM; IC50 [17]: > 20 µM; IC50 (CCRF-CEM): > 20 µM |
